# Measurements from ChEMBL document CHEMBL1145978, “New N-n-propyl-substituted 3-aryl- and 3-cyclohexylpiperidines as partial agonists at the D4 dopamine receptor” (J Med Chem, 2003).
# Columns and labels:
# D(1A) dopamine receptor = D(1A) dopamine receptor (Bos taurus, UniProt Q95136); test: Affinity for Dopamine receptor D1 using [3H]SCH-23390 was carried out on bovine retinal membrane preparations; set-up: species or system Retina
# Summary of the method: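 Bovine retinal membranes were homogenized in Tris 50 mM, EDTA 1, CaCl2 1.5, MgCl2 4, KCl 5, NaCl 120 mM, pH 7.4, and used at about 4 mg wet tissue/mL. They were incubated with 0.5 nM [3H]-SCH23390 for 20 min at 30 °C, in duplicate. Nonspecific binding was set with 2 mM DA, and bound ligand was separated by vacuum filtration. Ki was derived from IC50 using Kd 2 nM.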
# D(2) dopamine receptor [1] = biological target: T1, D(2) dopamine receptor (Bos taurus, UniProt P20288); test: Affinity for Dopamine receptor D2 using [3H]YM-09151-2 was carried out on bovine retinal membrane preparations (low-affinity); set-up: species or system Retina
# T1 sequence (P20288 whole entry): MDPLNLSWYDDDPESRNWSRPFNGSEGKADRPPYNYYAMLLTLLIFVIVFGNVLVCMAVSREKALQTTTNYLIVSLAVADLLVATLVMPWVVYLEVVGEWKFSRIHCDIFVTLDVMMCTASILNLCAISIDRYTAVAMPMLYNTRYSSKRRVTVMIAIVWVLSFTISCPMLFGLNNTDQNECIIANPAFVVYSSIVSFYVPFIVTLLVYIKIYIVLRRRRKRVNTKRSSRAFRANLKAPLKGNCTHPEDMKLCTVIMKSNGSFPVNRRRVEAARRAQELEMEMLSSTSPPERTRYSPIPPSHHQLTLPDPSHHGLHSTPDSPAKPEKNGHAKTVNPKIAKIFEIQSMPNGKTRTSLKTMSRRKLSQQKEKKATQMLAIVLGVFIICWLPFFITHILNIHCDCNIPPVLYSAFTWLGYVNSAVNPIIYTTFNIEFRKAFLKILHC
# Summary of the method: (§1)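 Retinal membranes were prepared in Tris/EDTA/Ca/Mg/K/NaCl saline, pH 7.4, at about 4 mg wet tissue/mL. They were incubated with 0.1 nM [3H]-YM-09-151-2 at 30 °C for 60 min, in duplicate, with 2 mM DA defining nonspecific binding, followed by rapid filtration. Displacement curves were fitted to a two-site model, giving high- and low-affinity Ki from IC50 using Kd 0.4 nM.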
# D(2) dopamine receptor [2] = biological target: T1, D(2) dopamine receptor; test: Affinity for Dopamine receptor D2 using [3H]-YM-09151-2 was carried out on bovine striatal membrane preparations; set-up: species or system Striatum
# Summary of the method: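 Competition binding on bovine striatal membranes: homogenised in Tris 50, EDTA 1, CaCl2 1.5, MgCl2 4, KCl 5, NaCl 120 mM, pH 7.4; centrifuged 48 000 g, 20 min, 4 °C, washed, used at ~1.25 mg wet tissue/mL. 0.1 nM [3H]-YM-09-151-2 (Kd 0.4 nM), 60 min at 30 °C, duplicates; nonspecific with 2 mM DA; vacuum filtration; Ki from IC50.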
# D(2) dopamine receptor [3] = biological target: T1, D(2) dopamine receptor; test: Affinity for Dopamine receptor D2 using [3H]YM-09151-2 was carried out on bovine retinal membrane preparations (high-affinity); set-up: species or system Retina; summary of the method: as §1
# Chain of D(1A) dopamine receptor (Q95136 whole entry): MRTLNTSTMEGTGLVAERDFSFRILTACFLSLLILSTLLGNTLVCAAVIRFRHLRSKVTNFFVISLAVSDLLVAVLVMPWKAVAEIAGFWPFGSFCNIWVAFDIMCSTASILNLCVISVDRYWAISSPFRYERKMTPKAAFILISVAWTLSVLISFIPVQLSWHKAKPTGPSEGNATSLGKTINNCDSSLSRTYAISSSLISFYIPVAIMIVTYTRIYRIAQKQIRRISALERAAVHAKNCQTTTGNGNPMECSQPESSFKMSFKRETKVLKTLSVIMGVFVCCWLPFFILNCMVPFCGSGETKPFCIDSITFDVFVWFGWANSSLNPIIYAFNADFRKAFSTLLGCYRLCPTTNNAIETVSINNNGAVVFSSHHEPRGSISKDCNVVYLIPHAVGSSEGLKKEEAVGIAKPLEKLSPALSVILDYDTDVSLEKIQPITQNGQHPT
Compound,Ki (D(1A) dopamine receptor) [µM],Ki (D(2) dopamine receptor [1]) [µM],Ki (D(2) dopamine receptor [2]) [µM],Ki (D(2) dopamine receptor [3]) [µM]
CCCN1CCCC(C2CCCCC2C)C1 (centres undefined),> 10,43.2,0.42,0.026
CCCN1CCCC(C2CCCCC2)C1 (centres undefined),> 10,24.9,14.4,0.004
CCCN1CCCC(c2ccc(C)cc2)C1 (centres undefined),> 10,35.4,13.8,0.044
CCCN1CCCC(c2cccc(C)c2)C1 (centres undefined),> 10,15.9,–,0.042
CCCN1CCCC(c2ccccc2)C1 (centres undefined),> 10,43.7,10.8,0.039
CCCN1CCCC(C2CCC(C)CC2)C1 (centres undefined),> 10,64,20,0.004
CCCN1CCCC(C2CCCC(C)C2)C1 (centres undefined),> 10,27,10,0.005
CCCN1CCCC(c2ccccc2C)C1 (centres undefined),> 10,26.7,1.51,0.449
CCCN1CCCC(c2ccc(C)c(C)c2)C1 (centres undefined),> 10,7.6,8.1,0.027
"Cc1cccc(C(=O)NCN2CCN(c3ccccc3C#N)CC2)c1 [PD-168,077]",> 10,6.3,18.3,0.025
